Measurements from publication PMC2818757 (Peptides, 2009).
Ends that are not written are not given here.

How the values were obtained:
NCI-H69 cells = test: Phospholipase C / [3H]IP stimulation in SCLC cells NCI-H69; type: cell-based, human; settings: 0.1 uM peptide alone, 37C, 60 min, mean ± SEM, at least 4 experiments
NCI-H209 cells = test: Phospholipase C / [3H]IP stimulation in SCLC cells NCI-H209; type: cell-based, human; settings: 0.1 uM peptide alone, 37C, 60 min, mean ± SEM, at least 4 experiments
NCI-N417 cells = test: Phospholipase C / [3H]IP stimulation in SCLC cells NCI-N417; type: cell-based, human; settings: 0.1 uM peptide alone, 37C, 60 min, mean ± SEM, at least 4 experiments
Summary of the method: (§1)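 SCLC suspension cells (1 × 10^6 cells/ml) were labelled 24 h at 37C with myo-[2-3H]inositol in RPMI with 2% FBS. Cells were washed, held 10 min in PBS pH 7.0 with 20 mM LiCl, then resuspended in HEPES pH 7.4 buffer with LiCl, EGTA, glucose and BSA. Peptide exposure was 60 min at 37C, stopped with ice-cold HCl/methanol. Total [3H]IP was eluted from anion-exchange resin and counted by scintillation; values are expressed as experimental/control.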

NCI-N592 cells = test: Phospholipase C / [3H]IP stimulation in SCLC cells NCI-N592; type: cell-based, human; settings: 0.1 uM peptide alone, 37C, 60 min, mean ± SEM, at least 4 experiments
Summary of the method: as §1

Antiserum 8684 = test: GRP18-27gly #8684 RIA cross-reactivity; type: binding, rabbit; settings: 125I-labeled GRP-gly tracer; GRP18-27gly standard

## CSCC[C@H](NC(=O)[C@H](CC(C)C)NC(=O)[C@H](Cc1c[nH]cn1)NC(=O)CNC(=O)[C@@H](NC(=O)[C@H](C)NC(=O)[C@H](Cc1c[nH]c2ccccc12)NC(=O)[C@H](Cc1c[nH]cn1)NC(=O)[C@H](CC(N)=O)NC(=O)CNC(=O)[C@H](CCCNC(=N)N)NC(=O)[C@@H]1CCCN1C(=O)[C@H](Cc1ccc(O)cc1)NC(=O)[C@H](CCSC)NC(=O)[C@H](CCCCN)NC(=O)[C@@H](NC(=O)[C@H](CC(C)C)NC(=O)[C@@H](NC(=O)[C@@H](NC(=O)CNC(=O)CNC(=O)CNC(=O)[C@H](C)NC(=O)[C@@H]1CCCN1C(=O)[C@H](CC(C)C)NC(=O)[C@@H]1CCCN1C(=O)[C@@H](N)C(C)C)[C@@H](C)O)C(C)C)[C@@H](C)O)C(C)C)C(N)=O [GRP, gastrin releasing peptide]
NCI-H69 cells
  Phospholipase C activity, Experimental/control: 1.23±0.07
NCI-H209 cells
  Phospholipase C activity, Experimental/control: 1.11±0.04
NCI-N417 cells
  Phospholipase C activity, Experimental/control: 1.03±0.01
NCI-N592 cells
  Phospholipase C activity, Experimental/control: 1.03±0.04

## GRP1-27: amidated form of gastrin releasing peptide 1-27 (VPLPAGGGTVLTKMYPRGNHWAVGHLM-NH2; UniProt P07492 24-50, looked up)
Antiserum 8684
  cross-reactivity with antiserum 8684: 60%

## GRP18-27: amidated GRP18-27; differs from bombesin by a Gln to His substitution at position 20
Antiserum 8684
  cross-reactivity with antiserum 8684: 60%

## [D-Phe^6, β-Ala^11, Phe^13, Nle^14] Bn(6-14)
NCI-H69 cells
  Phospholipase C activity, Experimental/control: 1.31±0.04
NCI-H209 cells
  Phospholipase C activity, Experimental/control: 1.17±0.03
NCI-N417 cells
  Phospholipase C activity, Experimental/control: 3.14±0.34
NCI-N592 cells
  Phospholipase C activity, Experimental/control: 1.05±0.04

## bombesin
Antiserum 8684
  cross-reactivity with antiserum 8684: less than 1%
